Diaphorase act: counter-screen for diaphorase-based assays: diaphorase activators and chemical reducers; Diaphorase/resazurin coupled assay, resorufin fluorescence, 16 min; active compounds read high; 1 = vehicle wells, 0 = NADH-free wells; 0.005% of 190,000 active; activation factor at 20 µM;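 active means diaphorase activity raised at least twofold by the compound at 20 µM; inactive means activation factor below 2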
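test system = bacterial diaphorase enzyme (C. kluyveri) | quantity = enzyme 0.07 U/mL final | reagent = NADH substrate 0.114 mM plus resazurin dye 0.1 mM, final | incubation = 16 min enzyme reaction, ambient temperature | buffer or medium = HEPES pH 7.4 buffer with MgCl2 and Tween 20 | signal = fluorescence of resorufin, 544 nm excitation, 590 nm emission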
Lmaj promast: reduces viability of Leishmania major promastigotes. resazurin fluorescence viability. 9% of 200,000 active. inhibition, % at 10 µM; in the data active means inhibition above about 50%;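 further: promastigotes grown with compound for 44 hours at 28 °C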
KCC2 mod: modulates chloride dependent transport by human KCC2; Q9H2X9; KCC2 cells, thallium flux FluoZin-2 fluorescence; B-score of Tl+ flux slope (higher = more flux/activation; lower = inhibition) at 10 µM; 2.2% of 190,000 active;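 active means thallium flux slope and its plate-corrected score both differing from the plate sample mean at a set confidence after two filtering rounds, in either direction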;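 further: slope of fluorescence scaled to starting intensity during 10 to 20 s after thallium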
WT yeast gro inh: growth inhibition of WT yeast, mitochondrial fusion screen; mitochondrial fusion phenotypic screen, WT strain; inhibition, % at 10 µM; 2.1% of 190,000 active; AID 1362; in the data active means inhibition above about 58%; tested in S. cerevisiae
Diaph inh CS: counter-screen for diaphorase-based assays: diaphorase inhibitors and chemical oxidizers; AID 1217; 0.69% of 190,000 active; diaphorase resazurin-to-resorufin fluorescence, NADH, 16 min; bacterial (C. kluyveri) enzyme, not human; inhibition, % at 20 µM;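 active means primary screen inhibition at 20 µM above a set limit, cut at about 50% in these data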;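 further: plate controls were DMSO with full reaction for no effect and wells lacking NADH for full effect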
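System: Bacterial diaphorase enzyme (C. kluyveri) | Incubation: 16-min room-temperature incubation before reading | Benchmarks: No-NADH positive control and DMSO neutral control | Measured by: Resorufin fluorescence 544/590 nm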
ROMK primary: modulates human ROMK potassium channel activity | P48048 | Tet-inducible ROMK, thallium flux fluorescence; actives lie on both sides | B-score at 10 µM | 2% of 130,000 active | AID 1918;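 active means signal ratio slope over the read window, or its plate-corrected B-score, at least 3 SD from the plate mean, either direction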;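 further: B-score of the F/F0 ratio slope over 7 to 12 s after thallium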
Target sequence (P48048 whole entry, looked up): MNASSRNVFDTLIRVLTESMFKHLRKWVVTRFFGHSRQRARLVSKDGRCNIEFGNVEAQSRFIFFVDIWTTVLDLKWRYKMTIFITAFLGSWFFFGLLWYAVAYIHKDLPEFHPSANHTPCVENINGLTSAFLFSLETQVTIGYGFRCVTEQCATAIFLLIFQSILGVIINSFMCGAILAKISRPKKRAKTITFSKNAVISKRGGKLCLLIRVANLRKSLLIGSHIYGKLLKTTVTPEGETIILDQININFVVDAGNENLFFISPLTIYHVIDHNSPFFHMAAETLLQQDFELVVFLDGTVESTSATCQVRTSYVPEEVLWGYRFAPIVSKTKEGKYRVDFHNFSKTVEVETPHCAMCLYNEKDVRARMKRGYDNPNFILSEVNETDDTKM
* marks the source's active call; other numbers are inactive results; . = no result given. Hits are enriched below; roughly 12% of the tested compounds scored in any of these assays.

SMILES	Diaphorase act	Lmaj promast	KCC2 mod	WT yeast gro inh	Diaph inh CS	ROMK primary
CCC1CCCCN1C/C=C/c1ccccc1[N+](=O)[O-] (stereo not drawn)	0.9	89.7*	.	13.8	8.9	-0.0271
Cc1ccc(C2CC2C(=O)NNC(=S)Nc2ccc(Cl)cc2)cc1 (stereo not drawn)	1.1	-0.2	-0.573	4.2	-7.6	.
Cc1ccc(-n2c(-c3c(-c4ccccc4)noc3C)n[nH]c2=S)cc1	0.8	-0.6	.	-8.7	23.5	0.709
CCCCn1c(=N)n(CC(=O)c2ccc([N+](=O)[O-])cc2)c2ccccc21	0.8	81.3*	0.296	23.0	19.6	-0.939
COc1ccccc1CCc1nnc(CCC(=O)NC(C)Cc2cccnc2)o1 (stereo not drawn)	1.1	0.4	-0.143	-6.4	-7.2	0.444
CC(C)N1CCN(Cc2cccn2-c2ccccn2)CC1CCO (stereo not drawn)	0.9	-5.4	0.769	1.2	14.8	1.04
CCC1CCCCN1C(=O)Cn1nc([N+](=O)[O-])c(Cl)c1C (stereo not drawn)	0.9	1.1	0.196	-1.6	5.2	0.366
CCNc1nc(Oc2c(Cl)cccc2Cl)cc(C(F)(F)F)n1	0.9	76.6*	0.575	-2.6	14.2	.
CC(C)n1cc(/C=N\NC(=O)c2cc3c(ccc4ccccc43)o2)c2ccccc21	0.7	97.1*	.	5.0	27.7	.
Cc1ccc(OCCn2cccn2)c(C)c1	1	-6.3	0.321	-20.4	-3.0	0.126
COc1ccc2[nH]c(=O)c(CN(CC3CCCO3)C(=S)Nc3ccccc3)cc2c1 (stereo not drawn)	.	39.7	-0.523	0.4	.	-0.179
COC(=O)C1=C(C)NC(C)=C(C(=O)OC)C1c1ccc(-c2cccc(Cl)c2Cl)o1	0.8	79.3*	0.0618	33.6	18.7	.
CCOC(=O)N1CCN(c2cc(=O)n(-c3cccc(C)c3)c(=O)[nH]2)CC1	1	-4.7	0.939	2.2	4.3	0.723
S=C(NC1CCCC1)N1CCN(C/C=C/c2ccccc2)CC1	1.1	80.8*	-3.01	16.0	-14.6	-0.79
Cc1ccc(OCC(=O)NNc2c3ccccc3nc3ccccc23)cc1	0.9	96.8*	-1.69	35.9	5.1	-0.165
COCCn1c(SCC(=O)N(C(C)C)C(C)C)nnc1-c1cc2ccccc2cc1O	0.8	15.5	.	-3.7	17.4	.
COc1cnc(N(C)C)nc1Sc1ccc(Cl)cc1	0.7	-2.6	-0.359	15.5	27.2	.
CCCCNC(=S)Nc1ccc(OC)nc1	1	-3.3	0.253	0.8	4.9	0.0434
C=C(C(=O)c1ccccc1)C(C)CC(=O)c1ccccc1 (stereo not drawn)	0.9	85.7*	-0.0937	-21.7	12.7	.
CC(C)c1cccc(C(C)C)c1NC(=O)Cn1c(=O)cnc2ccccc21	0.8	91.9*	0.163	10.7	16.8	-0.0145
COc1ccc2[nH]cc(C(=O)CN3CCN(C/C=C/c4ccccc4)CC3)c2c1	1	98.0*	.	-10.7	-2.4	.
CC(C1CCN(Cc2nc(C3CC3)no2)CC1)N1CCOCC1 (stereo not drawn)	1	77.7*	-0.797	5.8	2.1	2.06
O=C(CSc1nccc(=O)[nH]1)NCc1ccc(Cl)cc1	0.9	-2.5	0.249	-7.2	9.4	0.42
O=C(NNC(=O)C12CC3CC(CC(C3)C1)C2)[C@@H]1C[C@H]1c1ccccc1	1	6.3	0.255	-0.7	4.0	0.268
CNc1ccc(/C=C/C(=O)c2cccc3ccccc23)cc1[N+](=O)[O-]	0.8	98.8*	0.349	17.8	19.5	-0.173
SMILES	Diaphorase act	Lmaj promast	KCC2 mod	WT yeast gro inh	Diaph inh CS	ROMK primary
CC(Oc1ccc(Cl)cc1Cl)c1ccnc2nc(N3CCOCC3)nn12 (stereo not drawn)	0.9	9.8	-1.81	75.5*	9.6	-1.34
CC1CCCCN1C(=S)NCCc1ccccc1 (stereo not drawn)	1	-4.8	0.925	9.2	-4.6	0.493
Cc1cc(NC(=O)CCC(=O)N(CCC(C)C)CC(=O)NCC2CCCO2)no1 (stereo not drawn)	0.9	-9.4	1.08	-11.4	13.6	.
O=c1c2cccnc2[nH]c(=S)n1Cc1ccccc1	1	-6.0	5.49*	16.0	3.0	.
BrC(/C=C\c1ccccc1)=N/Nc1nc(N2CCOCC2)nc(N2CCOCC2)n1	0.9	14.2	-1.55	5.9	6.6	0.192
O=C(NNC(=O)c1ccccn1)c1cccc([N+](=O)[O-])c1	0.6	57.6*	1.28	-6.4	41.1	0.949
CCN(CCNC(=O)C1CCN(S(=O)(=O)c2c(C)noc2C)CC1)c1ccccc1	0.9	98.3*	0.207	1.7	7.4	0.000168

Compound activity from PubChem.
